Tests used:
Assay type in all cases: functional
[1] = test system: SN12C; test: Growth inhibition of human SN12C cells; conditions: for TGI: read-out: pTGI (converted)
[2] = test system: A549; test: Selectivity index, ratio of EC50 for human A549 cells to EC50 for SF295 cells
In short: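 SF-295 cells were kept in RPMI 1640 and A549 in F-12, each with 10% FBS, pen-strep, amphotericin B and L-glutamine, at 37 °C and 5% CO2. Cells at 60% confluency were dosed for 44 h, then given 0.06 mg/mL MTT for 4 h (SF-295 in phenol-red-free RPMI). Acid/Triton/isopropanol stop was added overnight at 37 °C, and OD read at 540/650 nm. EC50 ratio is A549 over SF-295.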

[3] = test system: NCI-H322M; test: Growth inhibition of human NCI-H322M cells; conditions: for TGI: read-out: pTGI (converted)
[4] = test system: A498; test: Growth inhibition of human A498 cells; conditions: for TGI: read-out: pTGI (converted)
[5] = Growth inhibition of human Hs 578T cells
[6] = test system: CCRF-CEM; test: Growth inhibition of human CCRF-CEM cells; conditions: for CC50: read-out: pLC50 (the source's name) (converted); for TGI: read-out: pTGI (converted)
[7] = test system: MOLT-4; test: Growth inhibition of human MOLT4 cells; conditions: for TGI: read-out: pTGI (converted)
[8] = test system: HT-29; test: Growth inhibition of human HT-29 cells; conditions: for TGI: read-out: pTGI (converted)
[9] = test system: UACC-257; test: Growth inhibition of human UACC257 cells; conditions: for TGI: read-out: pTGI (converted)
[10] = test system: HL-60(TB); test: Growth inhibition of human HL-60(TB) cells; conditions: for CC50: read-out: pLC50 (the source's name) (converted); for TGI: read-out: pTGI (converted)
[11] = test system: SW-620; test: Growth inhibition of human SW620 cells
[12] = test system: HOP-92; test: Growth inhibition of human HOP92 cells; conditions: for TGI: read-out: pTGI (converted)
[13] = test system: LOX IMVI; test: Growth inhibition of human LOXIMVI cells; conditions: for TGI: read-out: pTGI (converted)
[14] = test system: SF-268; test: Growth inhibition of human SF268 cells; conditions: for TGI: read-out: pTGI (converted)
[15] = test system: T47D; test: Growth inhibition of human T47D cells; conditions: for CC50: read-out: pLC50 (the source's name) (converted)
[16] = test system: 786-0; test: Growth inhibition of human 786-0 cells; conditions: for TGI: read-out: pTGI (converted)
[17] = test system: HCT-116; test: Growth inhibition of human HCT116 cells; conditions: for CC50: read-out: pLC50 (the source's name) (converted); for TGI: read-out: pTGI (converted)
[18] = test system: KM12; test: Growth inhibition of human KM12 cells; conditions: for TGI: read-out: pTGI (converted)
[19] = test system: SR; test: Growth inhibition of human SR cells; conditions: for TGI: read-out: pTGI (converted)
[20] = test system: NCI-H522; test: Growth inhibition of human NCI-H522 cells; conditions: for TGI: read-out: pTGI (converted)
[21] = test system: SK-MEL-28; test: Growth inhibition of human SK-MEL-28 cells
[22] = test system: OVCAR-8; test: Growth inhibition of human OVCAR8 cells
[23] = read-out: pLC50 (the source's name) (converted)

COc1cc(/C=C/c2cc(O)c(CCC(C)C)c(O)c2)cc2c1O[C@]1(C)CC[C@@H](O)C(C)(C)[C@H]1C2 showed a GI50 [1] of 0.741 µM, an LC50 [1] of over 100 µM and a TGI [1] of 36.3 µM. The “Ratio EC50” value [2] was 10, the GI50 [3] was 0.933 µM and the TGI [3] was 28.8 µM. For the same compound, the GI50 [4] was 0.158 µM, the LC50 [4] was 36.3 µM and the TGI [4] was 6.31 µM. It also gave a GI50 [5] of 0.0309 µM, a CC50 [5, 23] of over 100 µM and a TGI ([5]; read-out: pTGI (converted)) of 0.166 µM. For the same compound, the GI50 [6] was 0.148 µM, the CC50 [6] was over 100 µM and the TGI [6] was 18.6 µM. For the same compound, the GI50 [7] was 0.0457 µM, the LC50 [7] was over 100 µM and the TGI [7] was 18.6 µM. It also gave a GI50 [8] of 0.813 µM, an LC50 (50% lethal concentration) [8] of 97.7 µM and a TGI [8] of 4.47 µM. For the same compound, the GI50 [9] was 3.39 µM, the LC50 [9] was 64.6 µM and the TGI [9] was 21.9 µM. It also gave a GI50 [10] of 0.251 µM, a CC50 [10] of over 100 µM and a TGI [10] of 38.9 µM. The GI50 [11] was 0.214 µM, the CC50 [11, 23] was 14.8 µM and the TGI ([11]; read-out: pTGI (converted)) was 2.34 µM. The GI50 [12] was 1.51 µM, the LC50 [12] was over 100 µM and the TGI [12] was 24 µM. The GI50 [13] was 0.0708 µM, the LC50 [13] was 5.89 µM and the TGI [13] was 1.78 µM. The GI50 [14] was 0.214 µM, the LC50 [14] was 39.8 µM and the TGI [14] was 11.5 µM. The GI50 [15] was 2.04 µM, the CC50 [15] was over 100 µM and the GI50 [16] was 0.0102 µM. The LC50 [16] was 2.88 µM, the TGI [16] was 0.0537 µM and the GI50 [17] was 0.0468 µM. The CC50 [17] was 47.9 µM, the TGI [17] was 8.13 µM and the GI50 [18] was 0.275 µM. For the same compound, the LC50 [18] was 28.8 µM, the TGI [18] was 5.25 µM and the GI50 [19] was 0.0891 µM. It also gave an LC50 [19] of over 100 µM, a TGI [19] of 10.5 µM and a GI50 [20] of 1.32 µM. The LC50 (50% lethal concentration) [20] was over 100 µM, the TGI [20] was 24 µM and the GI50 [21] was 0.123 µM. The CC50 [21, 23] was 37.2 µM and the TGI ([21]; read-out: pTGI (converted)) was 11.2 µM.

Work on COc1cc(CCc2cc(O)c(C/C=C(\C)CC/C=C(\C)CO)c(O)c2)cc2c1O[C@]1(C)CC[C@@H](O)C(C)(C)[C@H]1C2 yielded a GI50 [1] of 7.59 µM, an LC50 [1] of over 100 µM and a TGI [1] of 52.5 µM. It also gave a GI50 [3] of 5.5 µM, a CC50 [3, 23] of over 100 µM and a TGI [3] of 42.7 µM. For the same compound, the GI50 [4] was 7.59 µM, the LC50 [4] was over 100 µM and the TGI [4] was 61.7 µM. It also gave a GI50 [6] of 4.07 µM, a CC50 [6] of over 100 µM and a TGI [6] of 45.7 µM. It also gave a GI50 [7] of 1.7 µM, an LC50 [7] of 97.7 µM and a TGI [7] of 7.59 µM. It also gave a GI50 [8] of 7.94 µM, an LC50 (50% lethal concentration) [8] of 87.1 µM and a TGI [8] of 26.3 µM. It also gave a GI50 [9] of 6.61 µM, an LC50 [9] of over 100 µM and a TGI [9] of 28.2 µM. The GI50 [10] was 3.02 µM, the CC50 [10] was 95.5 µM and the TGI [10] was 12.6 µM. For the same compound, the GI50 [12] was 7.41 µM, the LC50 [12] was over 100 µM and the TGI [12] was 47.9 µM. The GI50 [13] was 4.47 µM, the LC50 [13] was 46.8 µM and the TGI [13] was 16.6 µM. The GI50 [14] was 6.03 µM, the LC50 [14] was 87.1 µM and the TGI [14] was 25.7 µM. The GI50 [15] was 5.89 µM, the CC50 [15] was over 100 µM and the TGI ([15]; read-out: pTGI (converted)) was 35.5 µM. It also gave a GI50 [16] of 2.4 µM, an LC50 [16] of over 100 µM and a TGI [16] of over 100 µM. It also gave a GI50 [17] of 3.47 µM, a CC50 [17] of 40.7 µM and a TGI [17] of 13.2 µM. It also gave a GI50 [22] of 8.32 µM, a CC50 [22, 23] of over 100 µM and a TGI ([22]; read-out: pTGI (converted)) of 64.6 µM. For the same compound, the GI50 [18] was 4.17 µM, the LC50 [18] was 91.2 µM and the TGI [18] was 18.6 µM. It also gave a GI50 [19] of 2.09 µM, an LC50 [19] of 66.1 µM and a TGI [19] of 7.59 µM. For the same compound, the GI50 [20] was 5.25 µM, the LC50 (50% lethal concentration) [20] was over 100 µM and the TGI [20] was 29.5 µM.
